Published values gathered from unrelated publications.
Each line is one published result; the experiments were not run side by side.
Target: Serine/threonine-protein kinase OSR1 (OXSR1, Homo sapiens, UniProt O95747)

Cn1cc(Cl)c2c(Oc3c(F)cc(Nc4cc(Cl)nc(N)n4)cc3F)ccnc21 — remaining binding (cell-free assay, competition with immobilised ligand; 0.1 µM): 93%
CCC1(CC)NC(=O)c2c(c3ccc(Cl)c(Cl)c3n2C)C1C#N (centres unmarked) — ΔTm (thermal stability, DSF; 10 µM): -0.3 °C
O=C(Nc1cnn(-c2csc(C(=O)NC3COC3)c2)c1)Nc1ccccc1Cl — remaining activity (enzyme activity, inhibitor; 5 µM): 92.6%
Cn1nc(C(F)(F)F)cc1-c1cnc(N2CCc3cc(S(=O)(=O)Nc4c(F)cc(Cl)cc4F)cc(N4CCCC4=O)c32)nc1 — remaining binding (cell-free assay, competition with immobilised ligand; 1 µM): 99%
COc1cc(/C=C/C(=O)CC(=O)/C=C/c2ccc(O)c(OC)c2)ccc1O — activity vs control (enzyme activity, inhibitor; 1 µM): 104%
Cc1nc(Cc2cccc(C(F)(F)F)c2)sc1-c1ccc(C(N)=O)nc1 — remaining binding (cell-free assay, competition with immobilised ligand; 1 µM): 100%
CCN1CCN(Cc2ccc(NC(=O)c3ccc(C)c(Oc4ccnc5[nH]ccc45)c3)cc2C(F)(F)F)CC1 — inhibition (target engagement in cells, inhibitor, chemoproteomics; Huh-7; 10 µM): -24.5%
c1ccc(CNc2nc(N3CCOc4ccccc43)nc3c2CCCC3)cc1 — inhibition (target engagement in cells, inhibitor, chemoproteomics; 20 mM): -9%
Cn1c2c(c3ccc(Cl)c(Cl)c31)C(C#N)C(C)(C)NC2=O (centres unmarked) — ΔTm (thermal stability, DSF; 10 µM): -0.1 °C
CCS(=O)(=O)c1cc2cc(C[C@@](O)(CC(C)(C)c3ccc(F)cc3C(N)=O)C(F)(F)F)[nH]c2cn1 — remaining binding (cell-free assay, competition with immobilised ligand; 1 µM): 88%
COc1cccc2c(NCc3ccccc3)nc(-n3c(N)nc4ccccc43)nc12 — inhibition (target engagement in cells, inhibitor, chemoproteomics; 20 mM): -6.6%
Cc1c(NC(=O)c2cc(C(N)=O)nc3cc(F)ccc23)c(C(F)(F)F)nn1Cc1ccc(C(C)(C)C)cc1 — remaining binding (cell-free assay, competition with immobilised ligand; 1 µM): 100%
O=C(Nc1cnn(-c2csc(C(=O)NC3COC3)c2)c1)Nc1c(F)cccc1Cl — remaining activity (enzyme activity, inhibitor; 5 µM): 96.5%
CCc1ccccc1C(=O)Nc1n[nH]c2c(C)c(F)c(C3C(C#N)=C(C)N(C)C(C)=C3C#N)cc12 — remaining binding (cell-free assay, competition with immobilised ligand; 1 µM): 100%
N#CC1c2c([nH]c3c(Cl)c(Cl)ccc23)C(=O)NC12CCCCC2 (racemic) — ΔTm (thermal stability, DSF; 10 µM): 0.1 °C
N#CCCc1ccc2c(c1)-c1[nH]c3ccc([N+](=O)[O-])cc3c1CC(=O)N2 — remaining signal (cell-free assay; 0.5 µM): 94.6%
FC(F)(F)Oc1cccc(-c2cnc3ccc(-c4ccncc4)nn23)c1 — activity vs control (enzyme activity, inhibitor, radiometric; 1 µM): 97%
COc1cc(Nc2cnc(C#N)c(O[C@H](C)CN(C)C)n2)ncc1-c1cnn(C)c1 — remaining activity (enzyme activity, inhibitor, radiometric; 10 µM): 106%
O=C(NS(=O)(=O)c1ccc(NCC2CCOCC2)c([N+](=O)[O-])c1)c1ccc(N2CCN(Cc3ccc(C(F)(F)F)cc3-c3ccc(Cl)cc3)CC2)cc1Oc1cnc2[nH]ccc2c1 — remaining binding (cell-free assay, competition with immobilised ligand; 1 µM): 83%
Cn1c2c(Cl)c(Cl)ccc2c2cc(N)[nH]c(=O)c21 — ΔTm (thermal stability, DSF; 10 µM): -0.2 °C
Cc1ccc(Nc2nccc(N(C)c3ccc4c(C)n(C)nc4c3)n2)cc1S(N)(=O)=O — remaining activity (enzyme activity, inhibitor; 0.5 µM): 103%
CCN1CCC2(CC1)NC(=O)c1c(c3ccc(Cl)c(Cl)c3n1C)C2C#N (racemic) — ΔTm (thermal stability, DSF; 10 µM): 0 °C
C[C@@H]1CCN(C(=O)CC#N)C[C@@H]1N(C)c1ncnc2[nH]ccc12 — remaining signal (cell-free assay, inhibitor; 0.5 µM): 98.2%
O=C1NC(c2ccccn2)Sc2ccccc21 (centres unmarked) — remaining binding (cell-free assay, competition with immobilised ligand; 1 µM): 100%
Cn1c2c(c3ccc(Cl)c(Cl)c31)C(C#N)C1(CCN(C(=O)OC(C)(C)C)CC1)NC2=O (racemic) — ΔTm (thermal stability, DSF; 10 µM): -0.1 °C
Cc1ccc(NC(=O)c2ccc(CN3CCN(C)CC3)cc2)cc1Nc1nc(-c2cccnc2)cs1 — remaining signal (cell-free assay; 0.5 µM): 95.6%
